Source: ChEMBL document CHEMBL3351969, “Chalcone based azacarboline analogues as novel antitubulin agents: design, synthesis, biological evaluation and molecular modelling studies” (Eur J Med Chem, 2014)
Activity calls are given as the source filed them. The rule behind the calls is not given here.

Columns and labels:
[1] = tested on: THP-1; assay: Cytotoxicity against human THP1 cells assessed as growth inhibition at 50 uM after 48 hrs by sulforhodamine B assay; type: functional; conditions: for inhibition of growth at 50 µM: THP-1, 48 h, read-out: GI
In short: (§1)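 Single-point SRB screen at 50 µM. Cells were seeded and grown 24 h at 37°C in a CO2 incubator, then exposed to compound in complete medium for 48 h. Cells were fixed with 50% TCA for 1 h at 4°C, water-washed, and stained with 0.4% SRB in 1% acetic acid for 30 min. After 1% TCA washes, dye was dissolved in Tris-HCl (0.01 M, pH 10.4) and OD read at 540 nm.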

[2] = tested on: A549; assay: Cytotoxicity against human A549 cells assessed as growth inhibition at 50 uM after 48 hrs by sulforhodamine B assay; type: functional; conditions: for inhibition of growth at 50 µM: A549, 48 h, read-out: GI; in short: as §1
[3] = tested on: HCT-116; assay: (§2) Cytotoxicity against human HCT116 cells assessed as growth inhibition at 50 uM after 48 hrs by sulforhodamine B assay; type: functional; in short: as §1
[4] = tested on: COLO 205; assay: Cytotoxicity against human COLO205 cells assessed as growth inhibition at 50 uM after 48 hrs by sulforhodamine B assay; type: functional; conditions: for inhibition of growth at 50 µM: COLO 205, 48 h, read-out: GI; in short: as §1
[5] = as §2; type: functional; conditions: HCT-116, 48 h, read-out: GI; in short: as §1
[6] = Cytotoxicity against human HCT116 cells assessed as growth inhibition after 48 hrs by sulforhodamine B assay; type: functional, cell-based; conditions: HCT-116, 48 h
In short: (§3)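 SRB growth assay with compound dilutions over several concentrations. Cells were pre-grown 24 h at 37°C in a CO2 incubator, then exposed for 48 h. Cells were fixed with 50% TCA (1 h, 4°C) and stained with 0.4% SRB in 1% acetic acid for 30 min. Bound dye was solubilised in 0.01 M Tris-HCl (pH 10.4) and read at 540 nm. Percent inhibition versus untreated (blank-subtracted) was used to calculate IC50.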

[7] = tested on: COLO 205; assay: Cytotoxicity against human COLO205 cells assessed as growth inhibition after 48 hrs by sulforhodamine B assay; type: functional, cell-based; conditions: COLO 205, 48 h; in short: as §3
[8] = tested on: THP-1; assay: Cytotoxicity against human THP1 cells assessed as growth inhibition after 48 hrs by sulforhodamine B assay; type: functional, cell-based; conditions: THP-1, 48 h; in short: as §3

| SMILES | growth inhibition (GI) [1] | growth inhibition (GI) [2] | growth inhibition (GI) [3] | growth inhibition (GI) [4] | inhibition of growth at 50 µM [1] | inhibition of growth at 50 µM [2] | inhibition of growth at 50 µM [5] | inhibition of growth at 50 µM [4] | IC50 [6] | IC50 [7] | IC50 [8] |
| --- | --- | --- | --- | --- | --- | --- | --- | --- | --- | --- | --- |
| CC(=O)n1c2cccc(Br)c2c2cc(-c3ccc([N+](=O)[O-])cc3)nnc21 | inactive | inactive | inactive | inactive | – | – | – | – | – | – | – |
| CC(=O)n1c2cc(Br)cc(Br)c2c2cc(-c3ccc(Br)cc3)nnc21 | inactive | inactive | inactive | inactive | – | – | – | – | – | – | – |
| CC(=O)n1c2cccc(Cl)c2c2cc(-c3ccc([N+](=O)[O-])cc3)nnc21 | – | inactive | inactive | inactive | 14% | – | – | – | – | – | – |
| CC(=O)n1c2cccc(I)c2c2cc(-c3ccc(Br)cc3)nnc21 | inactive | inactive | inactive | inactive | – | – | – | – | – | – | – |
| CC(=O)n1c2cccc(Br)c2c2cc(-c3ccc4ccccc4c3)nnc21 | – | – | – | – | 40% | 8% | 18% | 14% | – | – | – |
| CC(=O)n1c2ccccc2c2cc(-c3ccc([N+](=O)[O-])cc3)nnc21 | – | inactive | – | – | 19% | – | 19% | 17% | – | – | – |
| COc1ccc(-c2cc3c4c(Cl)cccc4n(C(C)=O)c3nn2)cc1OC | – | inactive | – | – | 71% | – | 49% | 54% | 15.8 µM | 17.2 µM | 13.8 µM |
| CC(=O)n1c2ccccc2c2cc(-c3ccc(Cl)cc3)nnc21 | – | inactive | – | – | 39% | – | 35% | 35% | – | – | – |
| CC(=O)n1c2cccc(Cl)c2c2cc(-c3ccccc3)nnc21 | – | inactive | – | – | 50% | – | 29% | 22% | – | – | – |
| CC(=O)n1c2cccc(Br)c2c2cc(-c3ccccc3)nnc21 | – | inactive | inactive | inactive | 27% | – | – | – | – | – | – |
| CC(=O)n1c2cccc(Cl)c2c2cc(-c3ccc(Br)cc3)nnc21 | – | inactive | inactive | – | 15% | – | – | 10% | – | – | – |
| CC(=O)n1c2cccc(Cl)c2c2cc(-c3ccc[nH]3)nnc21 | – | – | – | – | 53% | 16% | 37% | 34% | – | – | – |
| CC(=O)n1c2cccc(I)c2c2cc(-c3ccc4ccccc4c3)nnc21 | – | inactive | inactive | inactive | 25% | – | – | – | – | – | – |
| CC(=O)n1c2cccc(I)c2c2cc(-c3ccc([N+](=O)[O-])cc3)nnc21 | inactive | inactive | inactive | inactive | – | – | – | – | – | – | – |
| CC(=O)Nc1ccccc1-c1cc2c3ccccc3n(C(C)=O)c2nn1 | – | inactive | – | – | 51% | – | 49% | 50% | – | – | – |
| CC(=O)n1c2cc(Br)cc(Br)c2c2cc(-c3ccc4ccccc4c3)nnc21 | – | inactive | inactive | inactive | 26% | – | – | – | – | – | – |
| CC(=O)n1c2ccccc2c2cc(-c3ccc(Br)cc3)nnc21 | – | inactive | – | – | 25% | – | 24% | 20% | – | – | – |
| CC(=O)n1c2cccc(Cl)c2c2cc(-c3ccc4ccccc4c3)nnc21 | – | – | – | – | 68% | 19% | 45% | 41% | 16.2 µM | 17.6 µM | 14 µM |
| COc1ccc(-c2cc3c4c(Br)cccc4n(C(C)=O)c3nn2)cc1OC | – | – | – | – | 51% | 11% | 23% | 21% | – | – | – |
| CC(=O)n1c2ccccc2c2cc(-c3cccs3)nnc21 | – | – | – | – | 76% | 10% | 71% | 69% | 6.17 µM | 7.15 µM | 4.31 µM |

| SMILES | growth inhibition (GI) [1] | growth inhibition (GI) [2] | growth inhibition (GI) [3] | growth inhibition (GI) [4] | inhibition of growth at 50 µM [1] | inhibition of growth at 50 µM [2] | inhibition of growth at 50 µM [5] | inhibition of growth at 50 µM [4] | IC50 [6] | IC50 [7] | IC50 [8] |
| --- | --- | --- | --- | --- | --- | --- | --- | --- | --- | --- | --- |
| CC(=O)n1c2cccc(Cl)c2c2cc(-c3ccc(Cl)cc3)nnc21 | – | – | – | – | 19% | 5% | 17% | 12% | – | – | – |
| CC(=O)n1c2ccccc2c2cc(-c3ccccc3)nnc21 | – | – | – | – | 71% | 10% | 66% | 64% | 7.77 µM | 8.11 µM | 5.75 µM |
| CC(=O)n1c2cccc(I)c2c2cc(-c3ccccc3)nnc21 | – | inactive | inactive | inactive | 20% | – | – | – | – | – | – |
| COc1cc(-c2cc3c4c(Cl)cccc4n(C(C)=O)c3nn2)cc(OC)c1OC | – | inactive | – | – | 77% | – | 66% | 59% | 15.7 µM | 17 µM | 13.4 µM |
| COc1ccc(-c2cc3c4c(Cl)cccc4n(C(C)=O)c3nn2)cc1 | – | – | – | – | 60% | 14% | 36% | 39% | 16.9 µM | 18.2 µM | 14.9 µM |
| CC(=O)n1c2cccc(Br)c2c2cc(-c3ccc(Br)cc3)nnc21 | inactive | inactive | inactive | inactive | – | – | – | – | – | – | – |
| CC(=O)Nc1cccc(-c2cc3c4ccccc4n(C(C)=O)c3nn2)c1 | – | inactive | – | – | 49% | – | 48% | 47% | – | – | – |
| CC(=O)n1c2cccc(Br)c2c2cc(-c3ccc(Cl)cc3)nnc21 | inactive | inactive | inactive | inactive | – | – | – | – | – | – | – |
| CC(=O)n1c2cccc(I)c2c2cc(-c3ccc(Cl)cc3)nnc21 | inactive | inactive | inactive | inactive | – | – | – | – | – | – | – |
| CC(=O)n1c2ccccc2c2cc(-c3ccc(F)cc3)nnc21 | – | inactive | – | – | 42% | – | 36% | 40% | – | – | – |
| COc1ccc(-c2cc3c4c(Br)cccc4n(C(C)=O)c3nn2)cc1 | – | – | – | – | 35% | 7% | 17% | 10% | – | – | – |
| CC(=O)n1c2cc(Br)cc(Br)c2c2cc(-c3ccc(F)cc3)nnc21 | inactive | inactive | inactive | inactive | – | – | – | – | – | – | – |
| CC(=O)n1c2cccc(I)c2c2cc(-c3cccc4ccccc34)nnc21 | – | inactive | inactive | inactive | 29% | – | – | – | – | – | – |
| COc1ccc(-c2cc3c4c(I)cccc4n(C(C)=O)c3nn2)cc1 | – | inactive | inactive | – | 22% | – | – | 9% | – | – | – |
| COc1ccc(-c2cc3c4c(I)cccc4n(C(C)=O)c3nn2)cc1OC | – | – | – | – | 33% | 11% | 13% | 14% | – | – | – |
| CC(=O)n1c2cccc(Br)c2c2cc(-c3cccc4ccccc34)nnc21 | – | – | – | – | 44% | 9% | 18% | 12% | – | – | – |
| COc1cc(-c2cc3c4c(I)cccc4n(C(C)=O)c3nn2)cc(OC)c1OC | – | – | – | – | 40% | 19% | 23% | 24% | – | – | – |
| CC(=O)n1c2cc(Br)cc(Br)c2c2cc(-c3ccccc3)nnc21 | – | inactive | inactive | inactive | 21% | – | – | – | – | – | – |
| CC(=O)n1c2cc(Br)cc(Br)c2c2cc(-c3cccc4ccccc34)nnc21 | – | inactive | inactive | inactive | 24% | – | – | – | – | – | – |
| COc1cc(-c2cc3c4c(Br)cccc4n(C(C)=O)c3nn2)cc(OC)c1OC | – | – | – | – | 59% | 17% | 43% | 36% | – | – | – |
